First the molecules themselves.
B1: tRNA (parent)
chain: GUUCCGUUGGCGUAAUGGUAACGCGUCUCCCUCCUAAGGAGAAGACUGCGGGUUCGAGUCCCGUACGGAACG

This sample holds only a part of the variants without activity. A value given as a limit tells only on which side of the number the result lay.

Variants of B1 are the subject of the data set. Put plainly: yeast fitness relative to wild type (ratio to wild type); higher = fitter; tRNA-Arg(CCU), competitive growth, 37 C, YPD. In outline:
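For this measurement, the tRNA-Arg(CCU) gene was varied by chemical synthesis at a 3% per-site mutation rate across 69 sites, and each variant was placed at the native genomic locus in Saccharomyces cerevisiae. The pooled strains went through a 24-hour competition in YPD at 37°C in six parallel replicates, with amplicons from start and end populations read by 100-nucleotide paired-end sequencing. Darwinian fitness relative to wild type followed from the change in each genotype's frequency. Genotypes needed ≥ 100 starting reads, and estimates < 0.5 were set to 0.5.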
Regarding GUUCCGUUGGCGUAAUGGUAACCCGUAUCCCUCCUAAGGAGAAGGCUGCGCGUUCGAGUCCCAUACGAAACG [G23C C27A A45G G51C G63A G68A], the yeast fitness was ≤ 0.5.

With GUUCCGUUGGCGUAAUGGUAUUGCGUCUCGCUCCUAAGGAGAAGACUGCGGGUUAGAGUCCCGUACGGAACG [A21U C22U C30G C55A], the yeast fitness is ≤ 0.5. In the case of GUUCCGUUGGCGUAAUGGUAACGCGUAUCCCUCCUAAGGAGAAGACUGCGGGUUCGAGUCCCGUACGUAACG [C27A G68U] it was 0.805; in that of GUUCCGUAGGCGUAAUGGUAACGCGUCUCCCUCCUAGGGAGAGGACUGCGGGUUCGAGACCCGUACGGAACG [U8A A37G A43G U59A], 0.582; in that of GUUCCGUUGGCGUAAUGGUAACGCGUCUGCCUUCUAGGGCGAAGACUGCGGGUUCGCGUCCCGUACGGAACG [C29G C33U A37G A40C A57C], ≤ 0.5. Take GGUCCGUUGGCGUAAUGGUAACGCGUCUCACUCCGAAGGAGAAGACUGCGGGUUCGAGUCCCGUACGGAACG [U2G C30A U35G]: the yeast fitness was 0.66. In the case of GGUUCGUUGGCGUAAUGGUAACGCGUCUCCCUCCUAAGGAGGAGACUGCGGGUUCGAGUCCCGUACGGAACG [U2G C4U A42G], the yeast fitness came to 0.755. In the case of GUUCUGUUGGCGUAAUGGUAACGCGUCUCCCUCCUAAGGAGAAGACUGCGGGUUCCUGUCCCGUACGGAACG [C5U G56C A57U], the yeast fitness was ≤ 0.5. As for GUUGCGUUGGCGUAAUGGUAACGCGUCUCCCUCCUAAGGAGAAGACUCCGGGUUCGAGUCCCGUACGGAACG [C4G G48C], the figure is 0.822; as for GUUCAGUUGGCGUAAUCGUAACGCAUCUCCCUCCUAAGGAGAAGACUGCGGGUUCGAGUCCCGUACGGAACG [C5A G17C G25A], ≤ 0.5. Turning to GUUCCGUUGGCGUAAUGGUAACGCGGCUCCCUCCAAAGGAGAAGACUGCGGGUUCGAGUCCCGUACGGAACG [U26G U35A], the yeast fitness stood at 0.589. With GUUCCGAUGGCGUAAUGAUAACGCGUCUCCCUACUAACGAGAAGACUGCGGGUUCGAGUCCCGUACGGAACG [U7A G18A C33A G38C], the yeast fitness was ≤ 0.5. Regarding GUUCUGUUGGCGUAAUGGUAACGCGUCUCCCUCCUAAGGAGAAGACUGCGGGUUCGAGGCGCGUACGGAACG [C5U U59G C61G], the yeast fitness stood at 0.606.

For GUUCCGUUGGCGUGAUGGUAACGGAUCUCCCUCCUAAGGAGAGGACUGAGGGUUCGAGUCCCGUACGGAACG [A14G C24G G25A A43G C49A], the yeast fitness is ≤ 0.5. In the case of GUUCUGUUGGCGUAAUGGUAACGCAUCUCCCUCCUAUGGCGAAGACUGCGGGUUCGAGUCACGUACGGAACG [C5U G25A A37U A40C C61A] it was ≤ 0.5; in that of GUUCCGUUGGCGUAAUGGUAACGCGUCACCCUCCUAAGGAGAAGACUGAGGGUUCGAGUCCCGUACGGAACG [U28A C49A], 0.644.

In the case of GUUCCGUUGGCGUAAUGGUAACGCGUCUCGCUCCUAAGGAGAAGACUGCGGGUUCGAGUCCCAUACGGAUCG [C30G G63A A70U], the yeast fitness was ≤ 0.5. With GUUCCGUUGGCCUAGUGGUAACGCGUCUCCCUCCUAUGGGGAAGACUGCGGGUCCGAGUCCCGUAGGGAACG [G12C A15G A37U A40G U54C C66G], the yeast fitness is 0.538. As for GUUCGGUUGGCGUAAUGGUAACGCGUGACUCUCCUAAGGAGAAGACUACGGGUUCGAAUCCCGUAUGGAACG [C5G C27G U28A C30U G48A G58A C66U], the figure is ≤ 0.5; as for GUUCCGUUGGCGUCAUGGUAACGCGUCUCCCUCCUAAGGAGAAGACUGCGGGUUCGAGUCCCGAACGGAACG [A14C U64A], 0.651.

As for GUUCCGUUGGAGUAAUGGUAACGCGUCUCCCUACUCAGGAGAAGACUGCGGGUUCGAGUCCCCUAGGGAACG [C11A C33A A36C G63C C66G], the yeast fitness stood at 0.582. In the case of GUUCCGUUAGCGUAAUGGUAACGCGUCUCCCUCUUAAGGAGAAGAAUGCGGGUUCGAGUCAUGUACGGAACG [G9A C34U C46A C61A C62U] it was ≤ 0.5; in that of GUUGCGAUGGCGUAAUGGUAAUGCGUCUCCCUCCUAAGGAGAAGACUGCGGGUUCGAGUCCCGUAAGGAACG [C4G U7A C22U C66A], ≤ 0.5. As for GUUCCGUUGGCGUAAUGGUAACGUGUCUCCCUCCUAAGGCGAAGACUGCGGGUUCGAGUCCCGUACGGAACG [C24U A40C], the figure is 0.806. As for GUUCCGUUGGCGUAAUCGUAACGCGUCUACCUCCUAAGGAGAAGACUGCGGGUUCGAGUCCCGUACGGAACG [G17C C29A], the figure is 0.544; as for GUUCAGUUGGCGUAAUGGUAACGCGUCCCUCUCCUCAGGAGGAGACUGCGGGUUCGAGUCCCGUACGGAACG [C5A U28C C30U A36C A42G], ≤ 0.5; as for GUUCCGUUGGCGUACUUGAAACGCGUCUCCUUCAUAAGGAGAAGACUGCGGGUUCGAGUCCCGUACGGAACG [A15C G17U U19A C31U C34A], ≤ 0.5. As for GUUCCGUUGGCAUAAUGGUAACGGGUCUCCCUCCUAAGGAGACGACUGCGGGUUCGAGUCCUGUGCGGAACG [G12A C24G A43C C62U A65G], the yeast fitness amounted to 0.636. For GUUCCGUUGGCGUAAUGGUAACGCGUCUCCCUCCUAAGGAGAUGACUACGGGUUCGAGUACCGUACGGAACG [A43U G48A C60A], the yeast fitness came to 0.586. In the case of GUUCCGUUGCCGUUAUGGUAAUGGGUCUCCCUCCCAAGGAGAAGACUGCGGGUUCCAGUCCCGAACGGAACG [G10C A14U C22U C24G U35C G56C U64A], the yeast fitness is ≤ 0.5. GUUCCGUUGCCGUAAUGGUAACGCGUCUCCCUCCUAAGGAGAAGACUGCGGGUUCGAUUCCCGUACGGAACG [G10C G58U]: the yeast fitness was ≤ 0.5. As for GUACCGUAGGCGCAAUGGUAACGCGUCUCCGUCCUAAGGCGAAGACUGCGGGUUCGAGUCCCGUACGGAACG [U3A U8A U13C C31G A40C], the figure is ≤ 0.5. In the case of GUUCCGUUGGCGUAAUGGUAACGCGUCUUCCUCCUAAGGAGAAGACUGCCGGUUCGAGUACCGUACGGAACG [C29U G50C C60A] it was ≤ 0.5; in that of GUUCCGUGGGCGUAAUGGUAACGCGACUCCCUCCUAAGGAGAAGACUGCGGAUACGAGUACCGUACGGAACG [U8G U26A G52A U54A C60A], ≤ 0.5; in that of GUUCCGUUGGCAUAAUGGUAACGGGUCUCCCUACUAAGGCGAAGACUGCGGGUUCGAGUCCCGUACGGAACG [G12A C24G C33A A40C], ≤ 0.5. As for GUUCCGUUGGCGUAAUGGUAACGCGUCUCCCUCCUAAGGAGAAGACGGCGGGUUCGAGUUCCGUACGGAACG [U47G C60U], the figure is 0.548; as for GUUCUGUUGGCGUAAUGGUAACGCGUAUCCCUCCUAAGGAGAAGACUGCGGGUUCGAGUCCCCUACGGAACG [C5U C27A G63C], ≤ 0.5; as for GUGCCGUUGGCGUAAUGGUAACGCGACUACCUCAUAAAGAGAAGACUGCGGGUUCGAGUCCCGUUCGGAACG [U3G U26A C29A C34A G38A A65U], ≤ 0.5.

The values above are taken from the RNAGym collection of RNA variant scans (doi:10.1126/science.aae0568).
